These results are taken from ChEMBL document CHEMBL1137278, “Aza-stilbenes as potent and selective c-RAF inhibitors” (Bioorg Med Chem Lett, 2006).

Assay [1] is described as follows: Inhibition of c-RAF1/MEK1/ERK2 signalling pathway by SPA. The procedure, abridged:
(§1)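 Incubated 120 min at room temperature, stopped with EDTA/streptavidin SPA beads, counted by scintillation. 11-point 3-fold dilutions (0.0001–10 µM), normalized to DMSO and EDTA controls; IC50 fitted.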

The target of assay [2] is Mitogen-activated protein kinase 10 (Homo sapiens) (UniProt P53779). As to the kind of experiment: Inhibition of JNK3.
For assay [3], the target named is MAP kinase p38 (Homo sapiens) (UniProt O15264+Q15759+Q16539+P53778). Kind of assay: Inhibition of p38. The assay is classed as protein assay.
The target in assay [4] is RAF proto-oncogene serine/threonine-protein kinase (Homo sapiens, UniProt P04049). As to the kind of experiment: Inhibition of c-RAF. The procedure, abridged:
as §1

The target in assay [5] is Tyrosine-protein kinase Fyn (Mus musculus, UniProt P39688). As to the kind of experiment: Inhibition of mouse FYN.
Assay [6] deals with Tyrosine-protein kinase Fyn (Mus musculus) (UniProt P39688). As to the kind of experiment: Inhibition of mouse FYN at 10 uM.
In assay [7] the target is Proto-oncogene tyrosine-protein kinase LCK (Mus musculus) (UniProt P06240). Kind of assay: Inhibition of mouse LCK at 10 uM.
Assay [8] addresses Tyrosine-protein kinase Lyn (Homo sapiens) (UniProt P07948). Kind of assay: Inhibition of LYN at 10 uM.
Assay [9] addresses Proto-oncogene tyrosine-protein kinase Src (Homo sapiens) (UniProt P12931). As to the kind of experiment: Inhibition of SRC kinase at 10 uM.

By IC50 is commonly meant the concentration that gives 50% inhibition.

The source made the active and inactive calls. No cut-off for these calls is given here.

Chain of Mitogen-activated protein kinase 10 (Homo sapiens) (P53779 whole entry): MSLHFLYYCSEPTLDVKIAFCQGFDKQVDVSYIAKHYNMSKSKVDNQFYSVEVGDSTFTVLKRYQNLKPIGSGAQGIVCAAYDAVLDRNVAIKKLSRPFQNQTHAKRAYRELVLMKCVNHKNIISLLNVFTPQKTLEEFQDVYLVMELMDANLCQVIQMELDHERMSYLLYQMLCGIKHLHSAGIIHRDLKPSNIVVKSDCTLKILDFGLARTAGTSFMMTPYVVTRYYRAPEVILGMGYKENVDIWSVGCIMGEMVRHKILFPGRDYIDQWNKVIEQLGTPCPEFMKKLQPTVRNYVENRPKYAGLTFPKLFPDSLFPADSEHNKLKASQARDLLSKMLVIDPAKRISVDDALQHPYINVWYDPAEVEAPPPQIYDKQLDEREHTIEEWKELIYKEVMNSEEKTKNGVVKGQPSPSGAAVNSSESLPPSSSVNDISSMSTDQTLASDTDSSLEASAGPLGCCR
Chain of RAF proto-oncogene serine/threonine-protein kinase (P04049 whole entry): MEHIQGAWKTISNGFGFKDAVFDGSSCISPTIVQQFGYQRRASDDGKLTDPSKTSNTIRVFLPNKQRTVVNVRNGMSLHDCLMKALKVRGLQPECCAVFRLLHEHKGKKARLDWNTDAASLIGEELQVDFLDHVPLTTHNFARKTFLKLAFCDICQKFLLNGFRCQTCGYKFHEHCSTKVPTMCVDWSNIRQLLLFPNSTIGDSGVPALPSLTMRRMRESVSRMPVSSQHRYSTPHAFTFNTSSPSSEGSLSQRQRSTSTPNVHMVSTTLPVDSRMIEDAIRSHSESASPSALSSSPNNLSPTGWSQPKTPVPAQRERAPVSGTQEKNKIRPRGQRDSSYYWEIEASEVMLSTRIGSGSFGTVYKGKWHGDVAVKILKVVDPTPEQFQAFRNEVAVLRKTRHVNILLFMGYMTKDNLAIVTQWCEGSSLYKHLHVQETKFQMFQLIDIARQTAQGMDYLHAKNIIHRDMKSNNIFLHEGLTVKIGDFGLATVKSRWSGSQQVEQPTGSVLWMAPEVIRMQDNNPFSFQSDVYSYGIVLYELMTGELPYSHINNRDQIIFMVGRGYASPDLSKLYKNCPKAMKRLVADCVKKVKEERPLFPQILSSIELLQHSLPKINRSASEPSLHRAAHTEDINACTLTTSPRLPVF
Chain of Tyrosine-protein kinase Fyn (Mus musculus) (P39688 whole entry): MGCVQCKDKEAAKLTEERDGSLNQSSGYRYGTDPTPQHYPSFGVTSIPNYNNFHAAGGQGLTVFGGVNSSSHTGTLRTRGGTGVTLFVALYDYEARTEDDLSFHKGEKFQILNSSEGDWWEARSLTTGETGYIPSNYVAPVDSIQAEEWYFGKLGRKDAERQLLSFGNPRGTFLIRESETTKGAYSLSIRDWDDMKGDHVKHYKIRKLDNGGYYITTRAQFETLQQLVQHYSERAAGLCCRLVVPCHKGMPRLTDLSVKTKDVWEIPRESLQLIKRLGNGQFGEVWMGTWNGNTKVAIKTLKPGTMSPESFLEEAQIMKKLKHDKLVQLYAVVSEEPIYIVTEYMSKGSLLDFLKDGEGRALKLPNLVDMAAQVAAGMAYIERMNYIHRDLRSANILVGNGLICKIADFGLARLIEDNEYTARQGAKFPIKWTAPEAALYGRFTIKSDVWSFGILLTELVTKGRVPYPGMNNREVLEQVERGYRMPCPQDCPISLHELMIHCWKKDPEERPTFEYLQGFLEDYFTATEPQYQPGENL
Chain of Tyrosine-protein kinase Fyn (P39688 whole entry): as above
Chain of Proto-oncogene tyrosine-protein kinase LCK (Mus musculus) (P06240 2-509 limits assumed): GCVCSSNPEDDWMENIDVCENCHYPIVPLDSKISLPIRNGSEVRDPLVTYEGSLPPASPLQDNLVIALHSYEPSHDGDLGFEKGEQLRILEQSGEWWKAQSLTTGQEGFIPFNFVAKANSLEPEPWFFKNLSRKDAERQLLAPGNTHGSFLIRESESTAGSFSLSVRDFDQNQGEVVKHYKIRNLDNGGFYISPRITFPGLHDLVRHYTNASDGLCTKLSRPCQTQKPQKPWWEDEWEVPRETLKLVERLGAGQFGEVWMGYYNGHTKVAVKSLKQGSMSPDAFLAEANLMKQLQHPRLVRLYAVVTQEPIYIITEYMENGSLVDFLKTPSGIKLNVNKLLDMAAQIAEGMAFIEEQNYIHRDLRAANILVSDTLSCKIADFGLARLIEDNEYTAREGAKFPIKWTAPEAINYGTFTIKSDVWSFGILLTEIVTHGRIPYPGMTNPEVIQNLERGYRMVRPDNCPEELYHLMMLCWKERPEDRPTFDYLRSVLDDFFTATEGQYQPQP
Chain of Tyrosine-protein kinase Lyn (Homo sapiens) (P07948 2-512 limits assumed): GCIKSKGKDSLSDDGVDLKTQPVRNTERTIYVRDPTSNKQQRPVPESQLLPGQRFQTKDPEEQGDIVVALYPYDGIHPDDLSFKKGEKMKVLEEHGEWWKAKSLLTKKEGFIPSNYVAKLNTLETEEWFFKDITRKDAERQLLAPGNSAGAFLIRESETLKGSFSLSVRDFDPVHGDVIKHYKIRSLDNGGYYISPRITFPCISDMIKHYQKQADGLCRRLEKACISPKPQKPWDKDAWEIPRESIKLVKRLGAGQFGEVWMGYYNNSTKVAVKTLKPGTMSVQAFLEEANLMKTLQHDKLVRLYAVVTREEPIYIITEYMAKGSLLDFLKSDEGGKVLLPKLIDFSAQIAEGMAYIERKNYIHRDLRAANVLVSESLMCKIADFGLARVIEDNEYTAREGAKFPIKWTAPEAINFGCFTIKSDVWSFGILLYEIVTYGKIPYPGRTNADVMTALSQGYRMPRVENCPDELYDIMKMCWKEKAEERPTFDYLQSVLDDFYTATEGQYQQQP
Chain of Proto-oncogene tyrosine-protein kinase Src (Homo sapiens) (P12931 2-536 limits assumed): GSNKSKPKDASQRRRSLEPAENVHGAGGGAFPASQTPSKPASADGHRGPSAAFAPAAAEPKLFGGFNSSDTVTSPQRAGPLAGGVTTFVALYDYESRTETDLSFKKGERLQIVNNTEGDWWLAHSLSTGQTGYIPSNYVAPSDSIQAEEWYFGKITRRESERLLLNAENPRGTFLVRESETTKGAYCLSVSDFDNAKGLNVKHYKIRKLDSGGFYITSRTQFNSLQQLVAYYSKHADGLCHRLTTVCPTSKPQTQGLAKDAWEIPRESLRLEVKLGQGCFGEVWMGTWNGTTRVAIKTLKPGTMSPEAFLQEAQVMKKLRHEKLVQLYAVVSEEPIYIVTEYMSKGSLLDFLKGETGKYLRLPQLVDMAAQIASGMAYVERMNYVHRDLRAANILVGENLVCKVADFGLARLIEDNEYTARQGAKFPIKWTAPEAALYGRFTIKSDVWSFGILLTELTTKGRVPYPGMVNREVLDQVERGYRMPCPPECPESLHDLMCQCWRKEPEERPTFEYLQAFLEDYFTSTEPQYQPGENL

On to `Cc1cc(-c2cccs2)cc(C)c1/C=C/c1cncc(-c2nn[nH]n2)c1`, for which the “Log IC50” value in assay [1] is recorded as -6.5.
As to `Cc1cccc(C)c1/C=C/c1cncc(C#N)c1`, in assay [1], the “Log IC50” value was -6.
As to `Cc1cc(O)cc(C)c1/C=C/c1cncc(C#N)c1`, the “Log IC50” value in assay [1] is on record as -6.1.
Same read-out and setting: under `CNC(=O)Oc1cc(C)c(/C=C/c2cncc(C(=O)N(C)C)c2)c(C)c1` stands -5.1; under `CNC(=O)Oc1cc(C)c(/C=C/c2cncc(C(=O)OC(C)(C)C)c2)c(C)c1`, -7; under `Cc1cc(-c2ccsc2)cc(C)c1/C=C/c1cncc(-c2nn[nH]n2)c1`, -6.
`Cc1cc(-c2ccco2)cc(C)c1/C=C/c1cncc(-c2nn[nH]n2)c1`: in [1], the “Log IC50” value was -6.2.
On to `Cc1cccc(C)c1/C=C/c1cncc(-c2nn[nH]n2)c1`, for which the “Log IC50” value in assay [1] is -7.9. Also, the outcome in [2] and in assay [3] was inactive.
With `Cc1cc(-c2cccnc2)cc(C)c1/C=C/c1cncc(-c2nn[nH]n2)c1`, the “Log IC50” value in assay [1] is on record as -6.2.
Consider `CNC(=O)c1cncc(/C=C/c2c(C)cccc2Cl)c1`, for which the “Log IC50” value in assay [1] is recorded as -7.1.
Regarding `Cc1cc(O)cc(C)c1/C=C/c1cncc(-c2nn[nH]n2)c1`, the “Log IC50” value in [1] was -8.4. Moreover, the IC50 in [4] amounted to 4 nM; in [5], 40 nM. In addition, the outcome in [2] and in assay [3] was inactive.
For `CNC(=O)Oc1cc(C)c(/C=C/c2cncc(C(=O)O)c2)c(C)c1`, the “Log IC50” value in [1] is given as -8.2. The outcome in assay [2] and in assay [3] was inactive.
Regarding `CNC(=O)Oc1cc(C)c(/C=C/c2cncc(C(=O)OC)c2)c(C)c1`, the “Log IC50” value in assay [1] is on record as -7.5.
Take `CNC(=O)Oc1cc(C)c(/C=C/c2cncc(C#N)c2)c(C)c1`: the “Log IC50” value in assay [1] is recorded as -7.4.
Consider `CNC(=O)c1cncc(/C=C/c2c(C)cc(O)cc2C)c1`, for which the “Log IC50” value in [1] is listed as -6.6.
On to `Cc1cc(O)cc(C)c1/C=C/c1cncc(C(=O)OC(C)(C)C)c1` [GW439255X], for which, in [1], the “Log IC50” value is listed as -5.4.
The same measure, in the same setting: the same measure for `CNC(=O)c1cncc(/C=C/c2ccccc2C)c1` [GW445015X]: -5.5.
With `CNC(=O)Oc1cc(C)c(/C=C/c2cncc(C(N)=O)c2)c(C)c1`, the “Log IC50” value in assay [1] is -8.1. Further, the result in assay [2] and in assay [3] was inactive.
Turning to `CNC(=O)c1cncc(/C=C/c2ccccc2Cl)c1` [GW445017X], the “Log IC50” value in [1] is on record as -5.7.
Take `Cc1cc(O)cc(C)c1/C=C/c1cncc(C(N)=O)c1` [GW435821X]: the “Log IC50” value in assay [1] was -6.8.
`Cc1cc(O)cc(C)c1/C=C/c1cncc(C(=O)N(C)C)c1` [GW427984X]: the “Log IC50” value in assay [1] is reported as -5.1.
As to `COC(=O)c1cncc(/C=C/c2c(C)cc(O)cc2C)c1` [GW406731X], the “Log IC50” value in assay [1] is on record as -6.2.
For the molecule `CNC(=O)Oc1cc(C)c(/C=C/c2cncc(C(=O)NC)c2)c(C)c1` [GW432441X], the “Log IC50” value in [1] is recorded as -8.
With `CNC(=O)c1cncc(/C=C/c2c(C)cccc2C)c1` [GW445012X], the “Log IC50” value in assay [1] is on record as -6.6.
For `CNC(=O)c1cncc(/C=C/c2c(Cl)cccc2Cl)c1` [GW445014X], the “Log IC50” value in [1] is recorded as -6.6.
Turning to `CCc1cccc(CC)c1/C=C/c1cncc(C(=O)NC)c1` [GW450241X], the “Log IC50” value in assay [1] is -4.6.
In the case of `Cc1cc(-c2ccccn2)cc(C)c1/C=C/c1cncc(-c2nn[nH]n2)c1`, in assay [1], the “Log IC50” value is -7. The result in [6], in [7], in assay [8] and in [9] was Active. The result in assay [2] and in assay [3] was inactive.
Take `Cc1cc(O)cc(C)c1/C=C/c1cncc(C(=O)O)c1`: the “Log IC50” value in [1] is reported as -6.4. The molecule also showed an IC50 in assay [4] of 400 nM. Also, the outcome in assay [2] and in assay [3] was inactive.
